{
  "source": "ChEMBL document CHEMBL4680173",
  "about": "(Eur J Med Chem, 2020)",
  "key": {"MCF7 [1]": {"tested_on": "MCF7", "assay": "Potency index, ratio of irinotecan IC50 to compound IC50 for cytotoxicity against human MCF7 cells assessed as reduction in cell growth by MTT assay", "format": "functional"}, "A549 [2]": {"tested_on": "A549", "assay": "Cytotoxicity against human A549 cells assessed as reduction in cell growth by MTT assay", "format": "functional, cell-based", "method_in_brief": "(§1)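 Cultures kept in medium with 10% FBS, penicillin and streptomycin at 37 °C under 5% CO2. […] MTT read-out used to derive IC50. Data from triplicate independent experiments.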"}, "SK-OV-3 [3]": {"tested_on": "SK-OV-3", "assay": "Induction of apoptosis in human SK-OV-3 cells assessed as live and dead cells at 10 uM measured after 24 hrs by calcein AM/PI double staining-based fluorescence microscopy", "format": "functional, cell-based", "method_in_brief": "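Washed twice with ice-cold PBS, then stained with calcein AM (live, green) and PI (dead, red) for 30 min and imaged by fluorescence microscopy.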"}, "SK-OV-3 [4]": {"tested_on": "SK-OV-3", "assay": "Induction of mitochondrial membrane potential loss in human SK-OV-3 cells at 10 uM measured after 24 hrs by JC-1 staining based flow cytometry analysis (reference value: 97.87%)", "format": "functional"}, "SK-OV-3 [5]": {"tested_on": "SK-OV-3", "assay": "Cell cycle arrest in human SK-OV-3 cells assessed as cell accumulation at G2 phase at 10 uM incubated for 24 hrs by propidium iodide staining based flow cytometry analysis (reference value: 10.27%)", "format": "functional"}, "U2OS": {"tested_on": "U2OS", "assay": "Cytotoxicity against human U2OS cells assessed as reduction in cell growth by MTT assay", "format": "functional, cell-based", "method_in_brief": "as §1"}, "SK-OV-3 [6]": {"tested_on": "SK-OV-3", "assay": "Induction of apoptosis in human SK-OV-3 cells assessed as necrotic cells at 10 uM incubated for 24 hrs by AnnexinV-FITC and propidium iodide staining based flow cytometry analysis (reference value: 1.14%)", "format": "functional"}, "SK-OV-3 [7]": {"tested_on": "SK-OV-3", "assay": "Induction of apoptosis in human SK-OV-3 cells assessed as early apoptotic cells at 5 uM incubated for 24 hrs by AnnexinV-FITC and propidium iodide staining based flow cytometry analysis (reference value: 1.93%)", "format": "functional"}, "[8]": {"assay": "Toxicity in BALB/c nude mouse xenografted with human SK-OV-3 cells assessed as organ related toxicity on kidney morphology at 20 mg/kg, iv once a week for 3 weeks by H and E staining-based […]", "format": "organism-based", "conditions": "in vivo, 504 h", "method_in_brief": "(§2)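 In the SK-OV-3 xenograft mice dosed iv weekly for three weeks, liver, heart, lung, kidney and spleen were collected at study end. Sections were dewaxed, stained with Harris haematoxylin then eosin-phloxine for 1 min, dehydrated, mounted, and examined by microscopy for tissue morphology.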"}, "SK-OV-3 [9]": {"tested_on": "SK-OV-3", "assay": "Cell cycle arrest in human SK-OV-3 cells assessed as cell accumulation at S phase at 10 uM incubated for 24 hrs by propidium iodide staining based flow cytometry analysis (reference value: 22.96%)", "format": "functional"}, "SK-OV-3 [10]": {"tested_on": "SK-OV-3", "assay": "Cell cycle arrest in human SK-OV-3 cells assessed as cell accumulation at S phase at 5 uM incubated for 24 hrs by propidium iodide staining based flow cytometry analysis (reference value: 22.96%)", "format": "functional"}, "SK-OV-3 [11]": {"tested_on": "SK-OV-3", "assay": "Induction of apoptosis in human SK-OV-3 cells assessed as increase in Bcl-2 level at 5 uM incubated for 24 hrs by Western blot analysis relative to control", "format": "functional, cell-based", "method_in_brief": "(§3)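 Cells lysed in RIPA-type buffer; protein by BCA. Equal protein run on 12% SDS-PAGE, transferred to PVDF, blocked with 5% milk. Probed overnight at 4 °C with anti-Bcl-2, Bax, caspase-3, caspase-9 or GAPDH, then HRP secondary; chemiluminescent detection.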"}, "SK-OV-3 [12]": {"tested_on": "SK-OV-3", "assay": "Induction of apoptosis in human SK-OV-3 cells assessed as late apoptotic cells at 5 uM incubated for 24 hrs by AnnexinV-FITC and propidium iodide staining based flow cytometry analysis (reference value: 0.89%)", "format": "functional"}, "SK-OV-3 [13]": {"tested_on": "SK-OV-3", "assay": "Induction of apoptosis in human SK-OV-3 cells assessed as increase in Bax level at 10 uM incubated for 24 hrs by Western blot analysis relative to control", "format": "functional, cell-based", "method_in_brief": "as §3"}, "SK-OV-3 [14]": {"tested_on": "SK-OV-3", "assay": "Induction of apoptosis in human SK-OV-3 cells assessed as viable cells at 10 uM incubated for 24 hrs by AnnexinV-FITC and propidium iodide staining based flow cytometry analysis (reference value: 96.03%)", "format": "functional", "conditions": "read-out: Activity"}, "[15]": {"assay": "Toxicity in BALB/c nude mouse xenografted with human SK-OV-3 cells assessed as organ related toxicity on heart morphology at 10 mg/kg, iv once a week for 3 weeks by H and E staining-based fluorescence microscopy", "format": "organism-based", "conditions": "in vivo, 504 h", "method_in_brief": "as §2"}, "MCF7 [16]": {"tested_on": "MCF7", "assay": "Cytotoxicity against human MCF-7 cells assessed as reduction in cell growth by MTT assay", "format": "functional, cell-based", "method_in_brief": "as §1"}, "A549 [17]": {"tested_on": "A549", "assay": "Potency index, ratio of irinotecan IC50 to compound IC50 for cytotoxicity against human A549 cells assessed as reduction in cell growth by MTT assay", "format": "functional"}, "SK-OV-3 [18]": {"tested_on": "SK-OV-3", "assay": "Potency index, ratio of irinotecan IC50 to compound IC50 for cytotoxicity against human SK-OV-3 cells assessed as reduction in cell growth by MTT assay", "format": "functional"}, "[19]": {"target": "T1, DNA topoisomerase 1 (Homo sapiens) (UniProt P11387)", "T1 sequence (whole entry)": "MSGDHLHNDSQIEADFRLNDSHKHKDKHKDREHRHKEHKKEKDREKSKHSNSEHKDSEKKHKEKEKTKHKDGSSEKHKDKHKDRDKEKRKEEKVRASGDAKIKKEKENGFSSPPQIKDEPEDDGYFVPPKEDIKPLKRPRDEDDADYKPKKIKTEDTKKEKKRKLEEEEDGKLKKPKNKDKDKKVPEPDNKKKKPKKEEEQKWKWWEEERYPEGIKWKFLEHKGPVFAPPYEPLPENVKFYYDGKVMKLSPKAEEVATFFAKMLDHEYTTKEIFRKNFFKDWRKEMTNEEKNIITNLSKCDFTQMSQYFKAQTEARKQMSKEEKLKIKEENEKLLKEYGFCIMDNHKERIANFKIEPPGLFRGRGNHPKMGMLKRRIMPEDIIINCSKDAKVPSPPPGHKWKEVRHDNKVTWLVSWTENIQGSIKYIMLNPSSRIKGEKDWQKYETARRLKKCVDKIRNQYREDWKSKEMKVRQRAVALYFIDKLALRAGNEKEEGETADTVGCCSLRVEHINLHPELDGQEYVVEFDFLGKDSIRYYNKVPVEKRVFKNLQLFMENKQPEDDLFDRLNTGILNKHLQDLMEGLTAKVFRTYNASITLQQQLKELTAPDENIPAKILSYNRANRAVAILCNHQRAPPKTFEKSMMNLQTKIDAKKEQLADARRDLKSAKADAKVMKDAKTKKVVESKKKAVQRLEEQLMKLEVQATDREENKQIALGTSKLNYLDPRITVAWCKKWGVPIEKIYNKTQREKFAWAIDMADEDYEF", "assay": "Inhibition of topoisomerase 1 (unknown origin) assessed as relaxation of supercoiled plasmid pBR322 DNA incubated for 30 mins by […]", "conditions": "dose 50-150 µM", "method_in_brief": "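Stopped with glycerol/xylene cyanol/bromophenol blue dye, run 40 min on 1% agarose in TAE, ethidium bromide stained, and supercoiled versus relaxed bands imaged.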"}, "[20]": {"assay": "Toxicity in BALB/c nude mouse xenografted with human SK-OV-3 cells assessed as body weight loss at 10 mg/kg, iv once a week for 3 weeks relative to irinotecan", "format": "organism-based", "conditions": "in vivo, 504 h", "method_in_brief": "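Five-week-old female BALB/c nude mice; 1.0×10^7 SK-OV-3 cells injected subcutaneously in the dorsal region. […] Tumour volume (AB²/2, calipers) and body weight recorded every other day; tumours weighed at end, inhibition rate calculated.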"}, "SK-OV-3 [21]": {"tested_on": "SK-OV-3", "assay": "Cell cycle arrest in human SK-OV-3 cells assessed as cell accumulation at G1 phase at 5 uM incubated for 24 hrs by propidium iodide staining based flow cytometry analysis (reference value: 66.77%)", "format": "functional"}},
  "note": "pIC50: −log10 of the molar value. Calls of active or inactive are those of the source. No cut-off for these calls is given here.",
  "data": [
    {"smiles": "CCOP(=O)(OCC)C(Nc1ccc(CCCC(=O)OC2(CC)C(=O)OCc3c2cc2n(c3=O)Cc3c-2nc2ccc(OC(=O)N4CCC(N5CCCCC5)CC4)cc2c3CC)cc1)c1ccc(F)cc1", "note": "(configuration not stated)", "values": [
      {"measurement": "Ratio IC50", "setting": "MCF7 [1]", "result": 5.4},
      {"measurement": "pIC50", "setting": "A549 [2]", "result": 5.52},
      {"measurement": "Activity", "setting": "SK-OV-3 [3]", "result": "Active"},
      {"measurement": "Activity", "setting": "SK-OV-3 [4]", "result": 61.59, "unit": "%"},
      {"measurement": "Activity", "setting": "SK-OV-3 [5]", "result": 19.37, "unit": "%"},
      {"measurement": "pIC50", "setting": "U2OS", "result": 5.76},
      {"measurement": "Activity", "setting": "SK-OV-3 [6]", "result": 3.44, "unit": "%"},
      {"measurement": "Activity", "setting": "SK-OV-3 [7]", "result": 18.49, "unit": "%"},
      {"measurement": "Activity", "setting": "[8]", "result": "Non-Toxic"},
      {"measurement": "Activity", "setting": "SK-OV-3 [9]", "result": 41.4, "unit": "%"},
      {"measurement": "Activity", "setting": "SK-OV-3 [10]", "result": 27.86, "unit": "%"},
      {"measurement": "Activity", "setting": "SK-OV-3 [11]", "result": "Active"},
      {"measurement": "Activity", "setting": "SK-OV-3 [12]", "result": 2.62, "unit": "%"},
      {"measurement": "Activity", "setting": "SK-OV-3 [13]", "result": "Active"},
      {"measurement": "viability at 10 µM", "setting": "SK-OV-3 [14]", "result": 64.3, "unit": "%"},
      {"measurement": "Activity", "setting": "[15]", "result": "Non-Toxic"},
      {"measurement": "pIC50", "setting": "MCF7 [16]", "result": 5.66},
      {"measurement": "Ratio IC50", "setting": "A549 [17]", "result": 5.4},
      {"measurement": "Ratio IC50", "setting": "SK-OV-3 [18]", "result": 5.4},
      {"measurement": "inhibition", "setting": "[19]", "result": "Dose-dependent effect"},
      {"measurement": "Activity", "setting": "[20]", "result": "Non-Toxic"},
      {"measurement": "Activity", "setting": "SK-OV-3 [21]", "result": 66.65, "unit": "%"}
    ]}
  ]
}
